Calls of active or inactive are those of the source. The calls are words filed in the database; no cut-off is given here.
Assays:
[1] = target: T1, Sodium channel protein type 9 subunit alpha (Homo sapiens, UniProt Q15858); assay: Inhibition of human Nav1.7 sodium channel expressed in HEK293 cells by FRET assay; type: cell-based
How it was run: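 HEK-293 cells stably expressing hNav1.7 were used in a functional membrane-potential assay. Channel block was read as FRET between two membrane-associated dyes; the value is reported as IC50.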
Target sequence in this assay (Q15858 whole entry): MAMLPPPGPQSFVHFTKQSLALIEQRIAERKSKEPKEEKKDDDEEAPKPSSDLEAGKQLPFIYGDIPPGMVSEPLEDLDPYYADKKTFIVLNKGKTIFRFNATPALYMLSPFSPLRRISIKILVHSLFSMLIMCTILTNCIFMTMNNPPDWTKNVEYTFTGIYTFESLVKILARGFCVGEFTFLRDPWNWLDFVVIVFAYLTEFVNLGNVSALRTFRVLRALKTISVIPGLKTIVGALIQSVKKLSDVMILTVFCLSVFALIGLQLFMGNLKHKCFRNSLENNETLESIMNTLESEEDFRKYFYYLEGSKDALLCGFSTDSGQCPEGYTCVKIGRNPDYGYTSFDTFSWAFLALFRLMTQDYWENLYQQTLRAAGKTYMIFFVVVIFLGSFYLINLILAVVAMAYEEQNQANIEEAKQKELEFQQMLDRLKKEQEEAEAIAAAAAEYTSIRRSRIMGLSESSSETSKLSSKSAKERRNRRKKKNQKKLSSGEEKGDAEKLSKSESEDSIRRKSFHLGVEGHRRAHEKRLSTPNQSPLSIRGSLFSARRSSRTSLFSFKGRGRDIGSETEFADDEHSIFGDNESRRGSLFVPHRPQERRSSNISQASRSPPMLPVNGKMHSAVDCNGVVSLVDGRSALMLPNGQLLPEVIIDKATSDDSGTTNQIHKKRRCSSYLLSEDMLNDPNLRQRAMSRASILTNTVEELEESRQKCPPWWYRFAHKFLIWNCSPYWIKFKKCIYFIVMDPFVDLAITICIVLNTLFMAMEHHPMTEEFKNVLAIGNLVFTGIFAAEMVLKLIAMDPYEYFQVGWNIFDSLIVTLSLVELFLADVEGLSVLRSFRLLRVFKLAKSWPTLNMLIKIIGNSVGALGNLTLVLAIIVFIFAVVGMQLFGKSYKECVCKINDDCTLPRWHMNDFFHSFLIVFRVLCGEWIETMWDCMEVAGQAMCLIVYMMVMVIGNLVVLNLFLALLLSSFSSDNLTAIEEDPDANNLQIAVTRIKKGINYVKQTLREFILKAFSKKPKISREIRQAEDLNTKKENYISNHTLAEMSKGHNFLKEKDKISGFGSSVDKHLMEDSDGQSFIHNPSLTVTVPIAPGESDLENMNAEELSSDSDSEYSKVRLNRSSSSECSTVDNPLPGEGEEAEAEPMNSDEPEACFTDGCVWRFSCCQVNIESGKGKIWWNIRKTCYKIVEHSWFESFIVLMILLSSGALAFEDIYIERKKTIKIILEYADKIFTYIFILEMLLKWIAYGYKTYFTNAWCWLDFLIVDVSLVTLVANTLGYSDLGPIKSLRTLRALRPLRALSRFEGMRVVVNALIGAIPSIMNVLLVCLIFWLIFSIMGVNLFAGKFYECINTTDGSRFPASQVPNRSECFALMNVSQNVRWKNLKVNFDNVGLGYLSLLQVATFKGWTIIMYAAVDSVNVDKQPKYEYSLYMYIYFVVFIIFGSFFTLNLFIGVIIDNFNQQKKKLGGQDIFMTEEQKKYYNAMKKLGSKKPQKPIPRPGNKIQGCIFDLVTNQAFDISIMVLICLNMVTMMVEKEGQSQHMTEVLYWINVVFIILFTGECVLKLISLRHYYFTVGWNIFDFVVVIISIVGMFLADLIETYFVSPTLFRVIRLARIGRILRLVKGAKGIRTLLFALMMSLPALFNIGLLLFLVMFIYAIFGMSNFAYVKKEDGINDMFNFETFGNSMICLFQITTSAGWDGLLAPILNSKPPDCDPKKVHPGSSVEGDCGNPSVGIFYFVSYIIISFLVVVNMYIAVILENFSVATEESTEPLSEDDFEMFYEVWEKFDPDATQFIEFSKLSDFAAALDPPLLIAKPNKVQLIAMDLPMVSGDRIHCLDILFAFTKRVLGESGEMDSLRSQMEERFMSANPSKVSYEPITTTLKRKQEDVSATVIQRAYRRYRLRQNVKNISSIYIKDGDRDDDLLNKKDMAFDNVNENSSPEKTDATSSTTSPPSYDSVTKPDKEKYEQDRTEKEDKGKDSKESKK

Mus musculus = assay: Anticonvulsant activity in C57BL6J mouse assessed as prevention of shock-induced tonic-clonic seizures at 3 mg/kg, po after 30 mins; type: functional; settings: for ED50: 0.5 h
How it was run: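 Male C57BL6J mice, 14 weeks old. Dosed 3 mg/kg by gavage in 5% EtOH + 10% Tween 80 + 85% water, sonicated, 2 mL/kg. Maximal electroshock via auricular electrodes 30 min post-dose: 100 Hz, 0.7 ms pulse width, 0.5 s duration, 18 mA. Read-out was protection from tonic–clonic seizures; n = 10.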

[2] = test system: hERG (Potassium voltage-gated channel subfamily H member 2, Homo sapiens); assay: Displacement of [35S]MK-0499 from human hERG potassium channel at 1 uM
[3] = test system: hERG (Potassium voltage-gated channel subfamily H member 2, Homo sapiens); assay: Displacement of [35S]MK-0499 from human hERG potassium channel at 10 uM
[4] = Cmax in Sprague-Dawley rat at 3.0 mg/kg, po; settings: in vivo
[5] = Oral bioavailability in Sprague-Dawley rat at 3.0 mg/kg; type: ADME, organism-based; settings: in vivo
How it was run: (§1)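 Fasted male Sprague–Dawley rats (n = 3 per route) received 1.0 mg/kg iv through a femoral vein cannula or 3.0 mg/kg po by gavage. Compound was formulated at 1.5 mg/mL in PEG300/water or DMSO/PEG300/water. Serial blood sampled at 5 min (iv only), 15 and 30 min, and 1, 2, 4, 6, 8 h. Plasma was acetonitrile-precipitated and measured by LC–MS/MS.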

[6] = Clearance in Sprague-Dawley rat at 1.0 mg/kg, iv; type: ADME, organism-based; design: dose 1 mg/kg, route intravenous; settings: in vivo; how it was run: as §1
[7] = Half life in Sprague-Dawley rat at 1.0 mg/kg, iv; type: ADME, organism-based; design: dose 1 mg/kg, route intravenous; settings: in vivo; how it was run: as §1
[8] = target: T1, Sodium channel protein type 9 subunit alpha; settings: HEK293, 1 uM
Target sequence in this assay (Q15858 whole entry, looked up): as the sequence (Q15858 whole entry) above

[9] = target: T1, Sodium channel protein type 9 subunit alpha; assay: Inhibition of human Nav1.7 sodium channel expressed in HEK293 cells at a membrane potential of -70 mV by whole cell voltage clamp technique; type: cell-based
How it was run: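 Whole-cell voltage clamp on HEK-293 cells stably expressing hNav1.7. Peak current evoked by 20 ms depolarizations from −70 mV. Bath: 40 mM NaCl, 120 mM NMDG–Cl, 1 mM KCl, 2.7 mM CaCl2, 0.5 mM MgCl2, 10 mM NMDG–Hepes, pH 7.4. Pipette: Cs–methanesulfonate/CsCl/CsF/BAPTA-based, pH 7.4. Junction potentials (<4 mV) were not corrected.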
Target sequence in this assay (Q15858 whole entry): as above

[10] = target: T1, Sodium channel protein type 9 subunit alpha; settings: HEK293
Target sequence in this assay (Q15858 whole entry, looked up): as the sequence (Q15858 whole entry) above

Row | Structure (SMILES) | IC50 [1] [nM] | inhibition [2] [%] | inhibition [3] [%] | further results
1 | CN1C(=O)[C@H](NC(=O)[C@@H](Cc2ccccc2F)NC(=O)OC(C)(C)C)CN(CC2CC2)c2ccccc21 | 49 |  |  | 
2 | Nc1nnc(-c2cccc(Cl)c2Cl)c(N)n1 [LAMOTRIGINE] |  |  |  | ED50 (Mus musculus): 2.2 mg/kg
3 | CN1C(=O)[C@H](NC(=O)[C@@H](Cc2ccccc2F)NC(=O)OC(C)(C)C)CN(CC2CCCCC2)c2ccccc21 | 188 | 17 | 43 | 
4 | CC(C)N1C(=O)[C@H](NC(=O)[C@@H](Cc2ccccc2F)NC(=O)OC(C)(C)C)CN(CC2CC2)c2ccccc21 (stereo in doubt; 22) [listing 1 of 2 here] | 102 |  |  | 
5 | CC(C)(C)OC(=O)N[C@H](Cc1cc(C(F)(F)F)ccc1C(F)(F)F)C(=O)N[C@@H]1CN(CC2CC2)c2ccccc2N(CC(F)(F)F)C1=O | 120 |  | 6 | 
6 | CC(C)N1C(=O)[C@H](NC(=O)[C@@H](Cc2ccccc2OC(F)(F)F)NC(=O)OC(C)(C)C)CN(CC2CC2)c2ccccc21 | 75 |  | 35 | Cmax [4]: 40 nM; bioavailability [5]: 4%; clearance [6]: 30 mL/min/kg; half-life [7]: 2.4 h
7 | CN1C[C@@H](NC(=O)[C@@H](Cc2ccccc2F)NC(=O)OC(C)(C)C)C(=O)N(C)c2ccccc21 | 142 | 0 | 7 | 
8 | NC(=O)N1c2ccccc2C=Cc2ccccc21 [CARBAMAZEPINE] |  |  |  | ED50 (Mus musculus): 3.4 mg/kg
9 | CC(C)N1C(=O)[C@H](NC(=O)[C@@H](Cc2ccccc2)NC(=O)OC(C)(C)C)CN(CC2CC2)c2ccccc21 | 52 |  | 42 | 
10 | CC(C)N1C(=O)[C@H](NC(=O)[C@@H](Cc2c(F)cccc2F)NC(=O)OC(C)(C)C)CN(CC2CC2)c2ccccc21 | 97 |  | 25 | 
11 | CC(C)N1C(=O)[C@H](NC(=O)[C@@H](Cc2ccc(F)cc2)NC(=O)OC(C)(C)C)CN(CC2CC2)c2ccccc21 | 196 |  |  | 
12 | CC(C)N1C(=O)[C@H](NC(=O)[C@@H](Cc2ccccc2F)NC(=O)OC(C)(C)C)CN(CC2CC2)c2ccccc21 (stereo in doubt; 14) [listing 1 of 2 here] |  |  |  | IC50 ([1]; hek293): 102 nM
13 | CC(C)(C)OC(=O)N[C@H](Cc1ccccc1F)C(=O)N[C@@H]1CN(CC2CC2)c2ccccc2N(CC(F)(F)F)C1=O | 101 | 7 | 20 | 
14 | CC(C)(C)OC(=O)N[C@H](Cc1ccccc1OC(F)(F)F)C(=O)N[C@@H]1CN(CC2CC2)c2ccccc2N(CC(F)(F)F)C1=O | 73 |  |  | 
15 | CN1C(=O)[C@H](NC(=O)[C@@H](Cc2ccccc2F)NC(=O)OC(C)(C)C)CN(CC2CCC2)c2ccccc21 | 81 | 20 | 65 | 
16 | CC(C)N1C(=O)[C@H](NC(=O)[C@@H](Cc2ccccc2F)NC(=O)OC(C)(C)C)CN(CC2CC2)c2ccccc21 (stereo in doubt; 14) [listing 2 of 2 here] |  | 7 | 33 | 
17 | CC(C)N1C(=O)[C@H](NC(=O)[C@@H](Cc2ccccc2C(F)(F)F)NC(=O)OC(C)(C)C)CN(CC2CC2)c2ccccc21 | 149 |  |  | Cmax [4]: 150 nM; bioavailability [5]: 9%; clearance [6]: 23 mL/min/kg; half-life [7]: 2.5 h
18 | CC(C)(C)OC(=O)N[C@H](Cc1ccccc1)C(=O)N[C@@H]1CN(CC2CC2)c2ccccc2N(CC(F)(F)F)C1=O | 30 |  |  | Cmax [4]: 30 nM; inhibition [8]: < 10%; IC50 [9]: 1.54 nM; Ki [9]: 0.63 nM; Activity (Mus musculus): Active; bioavailability [5]: 5%; clearance [6]: 48 mL/min/kg; Kr [10]: > 5 µM; half-life [7]: 3.1 h
19 | CN1C(=O)[C@H](NC(=O)[C@@H](Cc2ccccc2F)NC(=O)OC(C)(C)C)CN(CC(F)(F)F)c2ccccc21 | 47 | 36 | 62 | 
20 | CC(C)(C)OC(=O)N[C@H](Cc1ccccc1C(F)(F)F)C(=O)N[C@@H]1CN(CC2CC2)c2ccccc2N(CC(F)(F)F)C1=O | 131 |  | 11 | Cmax [4]: 60 nM; bioavailability [5]: 10%; clearance [6]: 51 mL/min/kg; half-life [7]: 2.4 h
21 | CC(C)(C)OC(=O)N[C@H](Cc1cccc(F)c1)C(=O)N[C@@H]1CN(CC2CC2)c2ccccc2N(CC(F)(F)F)C1=O | 142 |  | 17 | 
22 | CC(C)N1C(=O)[C@H](NC(=O)[C@@H](Cc2ccccc2F)NC(=O)OC(C)(C)C)CN(CC2CC2)c2ccccc21 (stereo in doubt; 22) [listing 2 of 2 here] |  |  | 32 | 
23 | CC(C)N1C(=O)[C@H](NC(=O)[C@@H](Cc2cccc(F)c2)NC(=O)OC(C)(C)C)CN(CC2CC2)c2ccccc21 | 96 |  | 17 | 
24 | CC(C)(C)OC(=O)N[C@H](Cc1ccc(F)cc1)C(=O)N[C@@H]1CN(CC2CC2)c2ccccc2N(CC(F)(F)F)C1=O | 219 |  |  | 
25 | CN1C(=O)[C@H](NC(=O)[C@@H](Cc2ccccc2F)NC(=O)OC(C)(C)C)CN(Cc2ccccc2)c2ccccc21 | 25 | 14 | 84 | 
26 | CN1C(=O)[C@H](NC(=O)[C@@H](Cc2ccccc2F)NC(=O)OC(C)(C)C)CNc2ccccc21 | 409 | 0 | 25 | 
